Laboratory results from ChEMBL document CHEMBL1141352, “Microbial transformation of cephalomannine by Luteibacter sp” (J Nat Prod, 2007).

Legend:
Assay type in all cases: functional, cell-based
A2780 = assay: Cytotoxicity against human A2780 cells by MTT assay
Method in brief: (§1)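 Cells kept in RPMI 1640 with 10% FBS, penicillin 100 units/mL and streptomycin 100 μg/mL, at 37 °C in humidified 5% CO2. Seeded at 1200 cells/well; compounds added after 24 h and incubated 96 h. Tested at 10^-5 to 10^-9 M (five concentrations) from DMSO stocks, with 0.1% DMSO final, in triplicate wells. Viability by MTT formazan absorbance at 570 nm.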

Bel-7402 = assay: Cytotoxicity against human Bel7402 cells by MTT assay; method in brief: as §1
A549 = assay: Cytotoxicity against human A549 cells by MTT assay; method in brief: as §1
HCT-8 = assay: Cytotoxicity against human HCT8 cells by MTT assay; method in brief: as §1
BGC-823 = assay: Cytotoxicity against human BGC823 cells by MTT assay; method in brief: as §1

Structure (SMILES): CC(=O)O[C@H]1C(=O)[C@@]2(C)[C@H]([C@H](OC(=O)c3ccccc3)[C@]3(O)C[C@H](OC(=O)[C@H](O)[C@@H](NC(=O)c4ccccc4)c4ccccc4)C(C)=C1C3(C)C)[C@]1(OC(C)=O)CO[C@@H]1C[C@@H]2O [PACLITAXEL]
- IC50 (A2780): 6.3 nM
- IC50 (Bel-7402): 100 nM
- IC50 (A549): 19 nM
- IC50 (HCT-8): 37 nM
- IC50 (BGC-823): 7 nM

Structure (SMILES): CC(=O)O[C@@]12CO[C@@H]1C[C@@H](O)[C@@]1(C)C(=O)C(=O)C3=C(C)[C@@H](O)C[C@@](O)([C@@H](OC(=O)c4ccccc4)[C@H]21)C3(C)C
- IC50 (A2780): 4890 nM
- IC50 (Bel-7402): > 10000 nM
- IC50 (A549): > 10000 nM
- IC50 (HCT-8): > 10000 nM
- IC50 (BGC-823): 1380 nM

Structure (SMILES): CC(=O)O[C@H]1C(=O)[C@]2(C)[C@@H](O[C@H]3OC[C@@H](O)[C@H](O)[C@H]3O)C[C@H]3OC[C@@]3(OC(C)=O)[C@H]2[C@H](OC(=O)c2ccccc2)[C@]2(O)C[C@H](O)C(C)=C1C2(C)C
- IC50 (A2780): > 10000 nM
- IC50 (Bel-7402): > 10000 nM
- IC50 (A549): > 10000 nM
- IC50 (HCT-8): > 10000 nM
- IC50 (BGC-823): > 10000 nM

Structure (SMILES): C/C=C(\C)C(=O)N[C@@H](c1ccccc1)[C@@H](O)C(=O)O[C@H]1C[C@@]2(O)[C@@H](OC(=O)c3ccccc3)[C@@H]3[C@]4(OC(C)=O)CO[C@@H]4C[C@H](O)[C@@]3(C)C(=O)[C@H](O)C(=C1C)C2(C)C
- IC50 (A2780): 90 nM
- IC50 (Bel-7402): 2690 nM
- IC50 (A549): > 10000 nM
- IC50 (HCT-8): 3290 nM
- IC50 (BGC-823): 100 nM

Structure (SMILES): CCC(C)C(=O)N[C@@H](c1ccccc1)[C@@H](O)C(=O)O[C@H]1C[C@@]2(O)[C@@H](OC(=O)c3ccccc3)[C@@H]3[C@]4(OC(C)=O)CO[C@@H]4C[C@@H](O)[C@@]3(C)C(=O)[C@H](OC(C)=O)C(=C1C)C2(C)C (stereo not given in full)
- IC50 (A2780): 650 nM
- IC50 (Bel-7402): 3300 nM
- IC50 (A549): 2240 nM
- IC50 (HCT-8): 1570 nM
- IC50 (BGC-823): 530 nM

Structure (SMILES): C/C=C(/C)C(=O)N[C@@H](c1ccccc1)[C@@H](O)C(=O)O[C@H]1C[C@@]2(O)[C@@H](OC(=O)c3ccccc3)[C@@H]3[C@]4(OC(C)=O)CO[C@@H]4C[C@@H](O)[C@@]3(C)C(=O)[C@H](OC(C)=O)C(=C1C)C2(C)C
- IC50 (A2780): 70 nM
- IC50 (Bel-7402): 690 nM
- IC50 (A549): 90 nM
- IC50 (HCT-8): 230 nM
- IC50 (BGC-823): 90 nM

Structure (SMILES): C/C=C(/C)C(=O)N[C@@H](c1ccccc1)[C@@H](O)C(=O)O[C@H]1C[C@@]2(O)[C@@H](OC(=O)c3ccccc3)[C@@H]3[C@]4(OC(C)=O)CO[C@@H]4C[C@@H](O)[C@@]3(C)C(=O)[C@H](O)C(=C1C)C2(C)C
- IC50 (A2780): 350 nM
- IC50 (Bel-7402): 3530 nM
- IC50 (A549): 3240 nM
- IC50 (HCT-8): 2230 nM
- IC50 (BGC-823): 790 nM

Structure (SMILES): C/C=C(\C)C(=O)N[C@@H](c1ccccc1)[C@@H](O)C(=O)O[C@H]1C[C@@]2(O)[C@@H](OC(=O)c3ccccc3)[C@@H]3[C@]4(OC(C)=O)CO[C@@H]4C[C@H](O)[C@@]3(C)C(=O)[C@H](OC(C)=O)C(=C1C)C2(C)C [CEPHALOMANNINE]
- IC50 (A2780): 100 nM
- IC50 (Bel-7402): 920 nM
- IC50 (A549): 100 nM
- IC50 (HCT-8): 310 nM
- IC50 (BGC-823): 100 nM
